The source of these data is PubChem BioAssay AID2516 (University of Pittsburgh Molecular Library Screening Center, 2010).

The other results are listed elsewhere or left out. Unmarked numbers belong to inactive results.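 The calls were made as follows: active = at least 50% inhibition in the glucose-6-phosphate dehydrogenase coupled counterscreen; inconclusive = no clear call, values can overlap the other calls; inactive = inhibition below 50%.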

This experiment concerns glucose-6-phosphate dehydrogenase [Leuconostoc mesenteroides]. Description: Leuconostoc G6PDH inhibition, confirmation, counter-screen for TbHK1 inhibitor project, biochemical, DPI cherry-picked compounds, single concentration (AID 2516). The note with it: purified G6PDH, NADH absorbance, 1 h; at 10 µM; active compounds read high. In a few lines:
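System: purified G6PDH enzyme. Amount: enzyme 0.006 mU/µL final. Also added: substrates G6P at 0.2 mM and NAD+ at 0.6 mM, final. Compound dosing: single point, test compound at 10 µM final. Incubation: enzyme reaction for 1 h at room temperature. Technique: absorbance after 50 mM EDTA stop.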
Turning to `COC(=O)C1CCN(CC(N)=O)CC1`, the inhibition – broadly, the drop in the measured response relative to a control, in per cent – was -9.01%.
Consider `COc1cccc(/C=N/Nc2ncc(C(F)(F)F)cc2Cl)c1O`, for which the inhibition was -9.42%.
The value for `CC1(C)CC(=O)C=C(NCCCNC2CCCCC2)C1` was 2.59%; that for `O=C(CN1C(=O)C2C3C=CC(C3)C2C1=O)NCCc1ccccc1Cl` (centres undefined) was -2.31%.
